# Screening results deposited in PubChem by The Scripps Research Institute Molecular Screening Center.
# An excerpt weighted towards active compounds, which were near 2.1% of everything screened.
# VIM-2 inhibitor = inhibitors of Pseudomonas aeruginosa VIM-2 metallo-beta-lactamase; purified VIM-2, nitrocefin hydrolysis, epi-absorbance fluorescence; inhibition, % at 5.6 µM; hit rate 0.89% among 290,000; AID 1527;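 active = inhibition above the mean of all tested compounds plus 3 SD, cutoff set per screening run, cut at about 7.5% in these data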;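 also: red hydrolysis product quenches plate fluorescence so inhibitors raise well fluorescence; 0% = enzyme with DMSO and 100% = DMSO without enzyme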
# PKA-R1A act = activates the PKA-R1A holoenzyme complex; PKA-R1A dissociation, Cy5-IP20 fluorescence polarization; scaled: DMSO 0%, 113 µM cGMP 100%; activation, % at 11.4 µM; P00514+P68181; AID 504707; hit rate 0.083% among 340,000;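 active = percent activation above the mean of all tested compounds plus 3 SD, cut at about 19% in these data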;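 also: higher means more PKAc released from R1A so a rise in polarization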
# MsrA inhibitor = inhibits bovine methionine sulfoxide reductase A. purified bovine MsrA, absorbance read-out. inhibition, % at 15.5 µM. hit rate 0.75% among 360,000; in the data active = inhibition above about 4.5%;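 also: 0% = vehicle wells with enzyme and 100% = reference inhibitor wells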
# MsrA act = activates bovine MsrA enzyme; AID 602163; hit rate 0.3% among 360,000; purified bovine MsrA, absorbance read-out; activation, % at 10.6 µM; in the data active = activation above about 7.5%;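 also: 0% = vehicle and 100% = reference activator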
# PKA-R2B act = activators of human PKA-R2B complex. P22694+P31323. PKA-R2B holoenzyme dissociation, Cy5-IP20 fluorescence polarization; R2B truncated from residue 108, S112A mutant; 0% DMSO only, 100% 113 µM cGMP. activation, % at 11.4 µM. hit rate 0.079% among 340,000;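 active = activation above a cutoff set at the mean over all compounds plus 3 SD, cut at about 18% in these data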;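 also: higher means more holoenzyme dissociation and a rise in polarization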
# Target sequence (P31323 whole entry, looked up, other chains not shown, the tested form may be a part): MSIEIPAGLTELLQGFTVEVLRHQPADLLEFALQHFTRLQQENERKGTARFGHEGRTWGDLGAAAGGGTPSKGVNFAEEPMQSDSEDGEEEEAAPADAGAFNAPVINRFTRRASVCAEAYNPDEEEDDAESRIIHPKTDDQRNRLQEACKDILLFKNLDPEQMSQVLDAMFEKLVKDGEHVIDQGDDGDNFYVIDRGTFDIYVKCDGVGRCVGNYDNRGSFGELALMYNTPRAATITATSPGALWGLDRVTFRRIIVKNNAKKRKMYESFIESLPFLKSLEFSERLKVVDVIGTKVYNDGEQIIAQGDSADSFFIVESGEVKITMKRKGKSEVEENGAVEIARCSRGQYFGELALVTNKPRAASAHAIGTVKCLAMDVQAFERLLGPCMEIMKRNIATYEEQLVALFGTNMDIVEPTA
# IMP-1 inhibitor = blocks Pseudomonas aeruginosa IMP-1 metallo-beta-lactamase; AID 1556; inhibition, % at 5.6 µM; hit rate 0.45% among 290,000; purified IMP-1, nitrocefin hydrolysis, epi-absorbance fluorescence;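 active = inhibition above the mean plus 3 SD of all compounds in the same screening run, cut at about 4.5% in these data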;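 also: 0% = IMP-1 with DMSO and 100% = DMSO wells lacking enzyme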
#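 System: purified IMP-1; amount: IMP-1 0.2 nM before substrate addition; compound: single dose, 5.6 µM; times: 25 °C, 15 min preincubation, 25 min reaction; signal: Epi-absorbance via hydrolysed-nitrocefin quenching of white-plate fluorescence, 480/530 nm, EDTA stop; benchmarks: DMSO with and without IMP-1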
# * hit, by the source's call; x = no result shown.
SMILES,VIM-2 inhibitor,PKA-R1A act,MsrA inhibitor,MsrA act,PKA-R2B act,IMP-1 inhibitor
Cc1[nH]c2ccc(-c3n[nH]c(=S)n3-c3ccccc3)cc2c1C,2.3,-9.4,-1.4,0.1,-9.2,-1.7
COc1ccc(-c2nc3ccc(N4CCN(C)CC4)cc3c(=O)[nH]2)cc1,8.1*,-1.5,1.9,-3.9,5.3,-3.2
CCN(CC)CCN1C(=O)/C(=C\c2ccc(Cl)c([N+](=O)[O-])c2)SC1=Nc1ccc(OC)cc1,8.0*,5.6,0.9,-4.5,5.5,-1.1
COc1ccc(C=Nc2cccc3c(=O)[nH][nH]c(=O)c23)c2ccccc12,-0.6,-4.4,3.0,-3.1,-10.5,26.7*
COc1cc(/C=N\NC(=O)c2ccc(C)nc2)ccc1OC(=O)c1ccc2c(c1)OCO2,-2.0,-6.8,-0.4,-3.4,-2.5,-2.8
CCOC(=O)c1cc2ccc(OC(=O)c3ccco3)cc2oc1=O,-0.3,-12.8,2.2,0.7,-7.0,0.8
CC(O)c1nc2ccccc2n1CCCCOc1ccccc1 (stereo unspecified),5.7,-5.8,-0.2,-3.9,-9.3,37.6*
CC(=O)CSc1ccc(-c2nc3cc(C)c(C)cc3[nH]2)cn1,-2.3,-6.1,4.7*,-2.5,-1.3,-0.8
O=C(NCc1ccc(F)cc1)C1CCCN1C(=O)Nc1cccc(F)c1 (stereo unspecified),-2.9,-1.6,0.2,-4.9,-5.5,-3.6
COC(=O)CSc1nc2sc3c(c2c(=O)n1-c1ccc(OC)cc1)CCN(C)C3,1.9,-4.2,2.3,-12.9,10.1,5.8*
CCCCNS(=O)(=O)c1cc(-c2nn(C)c(=O)c3ccccc23)ccc1C,-0.6,-1.1,-0.6,-4.5,4.4,-2.2
CCOC(=O)C1CCN(Cc2cccc(OCc3ccccc3)c2)CC1,-2.8,-7.5,-0.4,-2.0,-7.3,-2.7
OCCN(CCO)c1nc(N2CCCCC2)c2nc(N(CCO)CCO)nc(N3CCCCC3)c2n1,7.1,-5.1,-0.4,-4.5,0.6,12.1*
COc1cc(/C=C/C(=O)CC(=O)/C=C/c2ccc(O)c(OC)c2)ccc1O,-1.2,2.6,3.7,-1.2,3.8,17.8*
Cc1ccc(NS(=O)(=O)c2cc(C(N)=O)ccc2C)cc1,0.1,2.2,0.2,-1.9,-1.6,-1.6
CN(C)CCCCOc1ccc(Br)cc1Cl,1.5,4.6,2.7,-0.3,-5.5,24.5*
Cc1cc(C(=O)Nc2nnc(-c3ccccc3)s2)no1,-2.1,-2.2,4.6*,-7.6,-7.4,3.6
Cc1c(CC(=O)NCC(=O)O)c(=O)oc2cc3c(cc12)CCC(C)(C)O3,0.4,-0.8,4.6*,-3.6,7.7,-2.5
Cc1cc(=O)[nH]c(N/N=C/c2ccc(O)c(O)c2)n1,-1.2,-3.3,3.6,-5.7,1.2,-0.7
CC(/C=C/c1ccc(C)o1)=C\C(=O)O,-1.9,2.8,2.3,20.2*,-8.0,-1.6
O=C(NCCS(=O)(=O)N1CCN(c2ccccc2F)CC1)c1ccc(Br)cc1,-3.8,1.3,0.4,-1.3,-3.1,-5.2
Cc1ccccc1-n1c(-c2ccoc2C)n[nH]c1=S,8.6*,8.3,-0.4,5.4,2.2,-3.4
CCNc1ccc(Br)cc(C(=O)/C=C/c2ccc(Cl)cc2)c1=O,1.0,-3.7,x,-3.9,3.9,4.5*
C(=N\n1cncn1)/c1ccc(N2CCOCC2)cc1,-1.0,3.7,5.3*,-18.1,-6.0,-2.8
COc1cccc(C(=O)N[C@@H](Cc2cccnc2)C(=O)N2CCC[C@H]2C(=O)NCCc2ccccc2Cl)c1,x,x,-0.9,x,x,x
SMILES,VIM-2 inhibitor,PKA-R1A act,MsrA inhibitor,MsrA act,PKA-R2B act,IMP-1 inhibitor
COC(=O)C1=C(C)N(Cc2ccccc2C(F)(F)F)C(=NCc2ccc(C(F)(F)F)cc2)NC1c1cccc(Cl)c1 (stereo unspecified),x,x,-1.8,x,x,x
[O-][n+]1cc(Cl)cc(Cl)c1,x,x,-0.3,0.6,x,x
CC1=C(C(=O)O)N2C(=O)C(NC(=O)c3ccn(C)n3)C2SC1 (stereo unspecified),-1.0,3.7,2.3,-1.4,-5.3,-0.9
Cc1ccc(CCNC(=O)C2CCCN(S(=O)(=O)c3cnc[nH]3)C2)cc1 (stereo unspecified),0.2,1.8,-0.6,-1.8,-4.6,4.8*
O=C(N[C@H](C(=O)N1CCC[C@H]1C(=O)NCCc1ccccc1Cl)C1CCCCC1)c1cccs1,x,x,0.2,x,x,x
O=C(Nc1ccc(Cl)cc1)c1cccnc1N1CCCCC1,-0.3,-4.1,0.1,-4.1,10.2,20.3*
Cc1nn2c(NCCOCCO)c3c(nc2c1-c1ccccc1)CCC3,3.5,-3.1,2.4,-3.2,1.8,-2.6
Cc1cccc(C)c1NC(=O)CS(=O)CC(=O)Nc1ccc(N2CCOCC2)cc1 (stereo unspecified),0.0,-1.3,-0.1,-5.2,-12.1,-1.3
Cc1ccc(S(=O)(=O)N2CCOCC2)cc1C(=O)OCC(=O)N(Cc1ccccc1)C(C)C,x,-15.0,1.8,-2.0,1.2,x
CC(CS(=O)(=O)c1ccc2c(c1)NC(=O)CS2)C(=O)NCc1ccccc1Cl (stereo unspecified),-2.9,-15.1,0.8,-4.8,-4.2,9.2*
CCCC(C)C(=O)Nc1nc(C)c(-c2csc(Nc3cc(Cl)ccc3C)n2)s1 (stereo unspecified),-2.4,-1.5,1.4,-3.3,0.4,9.9*
NC(=O)C1CCN(C2=C(NS(=O)(=O)c3ccc(Cl)cc3)C(=O)c3ccccc3C2=O)CC1,3.6,-14.9,-0.4,-0.9,-15.3,-2.1
N=C(N)N=Nc1c(O)[nH]c2ccc(Br)cc12,3.8,4.3,4.6*,-1.4,-3.4,-3.2
Cc1cnnc2c1-c1nonc1CC2,-2.2,8.7,0.1,-3.3,-1.2,4.5*
C=CCN(C(=O)CCc1ccccc1OC)c1nc(-c2ccc(S(C)(=O)=O)cc2)cs1,1.1,-2.6,1.1,-1.2,6.8,4.6*
CCN1CCCC1CNC(=O)c1cc2c(C)nc3ccccc3c2o1 (stereo unspecified),8.2*,-4.7,-0.7,-1.8,5.7,0.9
CC1CN(c2nn3c(=O)c4ccccc4nc3c3ccccc23)CC(C)O1 (stereo unspecified),4.7,-2.2,0.8,9.7*,-2.5,-0.9
COc1cc(OC)c(OC)cc1/C=C1\Oc2cc(OCC(=O)N3Cc4ccccc4C[C@H]3C(=O)O)ccc2C1=O,11.9*,-17.3,x,-2.2,-5.4,3.4
COc1ccc(/C=C/C(=O)c2ccccn2)cc1,9.6*,4.6,2.4,0.3,4.8,0.8
